Laboratory results taken from ChEMBL document CHEMBL1287679, “Tuning hydrophobicity of highly cationic tetradecameric Gramicidin S analogues using adamantane amino acids” (Bioorg Med Chem, 2010).
Converted amounts (≈) assume the structure as drawn. Where a SMILES comes first, the peptide text is derived from it. [ ]: non-standard residue; d: D form. Orn = NCCC[C@H](N)C(=O)O

Tests used:
[1] = tested on: Staphylococcus epidermidis; assay: Antimicrobial activity against Staphylococcus epidermidis ATCC 12228 by broth dilution method; format: functional
Outline: (§1)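 Stored at −70 °C, grown at 35 °C on Columbia sheep-blood agar, then suspended in physiological saline to OD 0.1 AU at 595 nm and diluted 100× in saline. 2 µL inoculum was added to 50 µL cation-adjusted Mueller Hinton II broth. Peptides in methanol (4 g/L stock) were diluted in water, then two-fold in broth (64–1 mg/L). Incubation was 35 °C for 24–48 h. MIC is the lowest concentration inhibiting growth.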

Staphylococcus aureus [2] = assay: Antimicrobial activity against Staphylococcus aureus ATCC 29213 by broth dilution method; format: functional
Outline: (§2)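 Frozen (−70 °C) stocks grown at 35 °C on Columbia sheep-blood agar, suspended in physiological saline to OD595 0.1, diluted 100×; 2 µL inoculum into 50 µL cation-adjusted Mueller Hinton II broth in 96-well plates. Peptides dissolved in methanol (4 g/L), diluted in water, two-fold serial dilutions in broth (64–1 mg/L). Incubation at 35 °C, 24–48 h; MIC = lowest concentration inhibiting growth.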

Pseudomonas aeruginosa = assay: Antimicrobial activity against Pseudomonas aeruginosa ATCC 27853 by broth dilution method; format: functional; outline: as §1
Escherichia coli = assay: Antimicrobial activity against Escherichia coli ATCC 25922 by broth dilution method; format: functional; outline: as §1
Bacillus cereus = assay: Antimicrobial activity against Bacillus cereus ATCC 11778 by broth dilution method; format: functional; outline: as §1
Enterococcus faecalis = assay: Antimicrobial activity against Enterococcus faecalis ATCC 29212 by broth dilution method; format: functional; outline: as §1
Staphylococcus aureus [3] = assay: Antimicrobial activity against community acquired methicillin-resistant Staphylococcus aureus isolate 1110301146 by broth dilution method; format: functional; outline: as §2
Staphylococcus aureus [4] = assay: Antimicrobial activity against methicillin-resistant Staphylococcus aureus isolate 1110301981 by broth dilution method; format: functional; outline: as §2
Staphylococcus aureus [5] = assay: Antimicrobial activity against methicillin-resistant Staphylococcus aureus N229 by broth dilution method; format: functional; outline: as §2
Staphylococcus aureus [6] = assay: Antimicrobial activity against methicillin-resistant Staphylococcus aureus N133 by broth dilution method; format: functional; outline: as §2
Staphylococcus aureus [7] = assay: Antimicrobial activity against methicillin-resistant Staphylococcus aureus ATCC 49775 by broth dilution method; format: functional; outline: as §2
Staphylococcus aureus [8] = assay: Antimicrobial activity against methicillin-resistant Staphylococcus aureus ATCC 43300 by broth dilution method; format: functional; outline: as §2
[9] = Toxicity in Erythrocyte assessed as concentration required to achieve 100% hemolysis after 4 hrs; format: cell-based
Outline: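 Heparinized fresh blood was centrifuged (1000g, 10 min, 10 °C). Erythrocytes were washed three times in 0.85% saline and diluted to a 1/25 packed volume. Peptides were prepared as a 1.5 mM stock in 30% DMSO/0.5 mM saline and serially two-fold diluted in triplicate rows. 1% Triton-X served as the full-lysis control. Incubation was 37 °C for 4 h, then centrifugation; supernatant was read. Value is the concentration giving 100% lysis.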

[10] = Therapeutic index, concentration required to achieve 100% hemolysis in erythrocyte to MIC for Staphylococcus aureus ATCC 29213; conditions: erythrocytes
Outline: (§3)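 Therapeutic index was taken as the concentration for 100% haemolysis divided by MIC for the given strain.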

[11] = Therapeutic index, concentration required to achieve 100% hemolysis in erythrocyte to MIC for Escherichia coli ATCC 25922; conditions: erythrocytes; outline: as §3

SMILES	MIC [1] [µg/mL]	MIC (Staphylococcus aureus [2]) [µg/mL]	MIC (Pseudomonas aeruginosa) [µg/mL]	MIC (Escherichia coli) [µg/mL]	MIC (Bacillus cereus) [µg/mL]	MIC (Enterococcus faecalis) [µg/mL]	MIC (Staphylococcus aureus [3]) [µg/mL]	MIC (Staphylococcus aureus [4]) [µg/mL]	MIC (Staphylococcus aureus [5]) [µg/mL]	MIC (Staphylococcus aureus [6]) [µg/mL]	MIC (Staphylococcus aureus [7]) [µg/mL]	MIC (Staphylococcus aureus [8]) [µg/mL]	Activity [9] [µM]	selectivity ratio ([10]; read-out: Ratio)	selectivity ratio [11]	selectivity ratio ([10]; read-out: TI)
CC(C)C[C@@H]1NC(=O)[C@H](CCCN)NC(=O)[C@H](C(C)C)NC(=O)[C@H](CCCN)NC(=O)[C@@H]2CCCN2C(=O)[C@@H](Cc2ccccc2)NC(=O)[C@H](CCCN)NC(=O)[C@H](CC(C)C)NC(=O)[C@H](CCCN)NC(=O)[C@H](C(C)C)NC(=O)[C@H](CCCN)NC(=O)[C@@H]2CCCN2C(=O)[C@@H](Cc2ccccc2)NC(=O)[C@H](CCCN)NC1=O	8 (≈ 5.01 µM)	64 (≈ 40 µM)	64 (≈ 40 µM)	32 (≈ 20 µM)	32 (≈ 20 µM)	> 64	64 (≈ 40 µM)	64 (≈ 40 µM)	64 (≈ 40 µM)	> 64	64 (≈ 40 µM)	> 64	> 500	11.7	11.7	
CC(C)C[C@@H]1NC(=O)[C@H](CCCN)NC(=O)[C@H](C(C)C)NC(=O)[C@H](CCCN)NC(=O)[C@@H]2CCCN2C(=O)[C@@H](Cc2ccccc2)NC(=O)[C@H](CCCN)NC(=O)[C@H](CC23CC4CC(CC(C4)C2)C3)NC(=O)[C@H](CCCN)NC(=O)[C@H](C(C)C)NC(=O)[C@H](CCCN)NC(=O)[C@@H]2CCCN2C(=O)[C@@H](Cc2ccccc2)NC(=O)[C@H](CCCN)NC1=O	8 (≈ 4.73 µM)	16 (≈ 9.47 µM)	16 (≈ 9.47 µM)	16 (≈ 9.47 µM)	8 (≈ 4.73 µM)	32 (≈ 18.9 µM)	16 (≈ 9.47 µM)	8 (≈ 4.73 µM)	16 (≈ 9.47 µM)	8 (≈ 4.73 µM)	8 (≈ 4.73 µM)	8 (≈ 4.73 µM)	125	7.8	7.8	
CC(C)C[C@@H]1NC(=O)[C@H](CCCN)NC(=O)[C@H](C(C)C)NC(=O)[C@H](CCCN)NC(=O)[C@@H]2CCCN2C(=O)[C@@H](Cc2ccccc2)NC(=O)[C@H](CCCN)NC(=O)[C@H](CC(C)C)NC(=O)[C@H](CCCN)NC(=O)[C@H](C23CC4CC(CC(C4)C2)C3)NC(=O)[C@H](CCCN)NC(=O)[C@@H]2CCCN2C(=O)[C@@H](Cc2ccccc2)NC(=O)[C@H](CCCN)NC1=O	4 (≈ 2.37 µM)	16 (≈ 9.47 µM)	8 (≈ 4.73 µM)	16 (≈ 9.47 µM)	8 (≈ 4.73 µM)	32 (≈ 18.9 µM)	16 (≈ 9.47 µM)	8 (≈ 4.73 µM)	8 (≈ 4.73 µM)	8 (≈ 4.73 µM)	8 (≈ 4.73 µM)	8 (≈ 4.73 µM)	125	7.8	15.6	
CC(C)C[C@@H]1NC(=O)[C@H](CCCN)NC(=O)[C@H](C(C)C)NC(=O)[C@H](CCCN)NC(=O)[C@@H]2CCCN2C(=O)[C@@H](Cc2ccccc2)NC(=O)[C@H](CCCN)NC(=O)[C@H](CC23CC4CC(CC(C4)C2)C3)NC(=O)[C@H](CCCN)NC(=O)[C@H](C23CC4CC(CC(C4)C2)C3)NC(=O)[C@H](CCCN)NC(=O)[C@@H]2CCCN2C(=O)[C@@H](Cc2ccccc2)NC(=O)[C@H](CCCN)NC1=O	4 (≈ 2.24 µM)	8 (≈ 4.49 µM)	8 (≈ 4.49 µM)	16 (≈ 8.98 µM)	1 (≈ 0.561 µM)	8 (≈ 4.49 µM)	16 (≈ 8.98 µM)	16 (≈ 8.98 µM)	16 (≈ 8.98 µM)	16 (≈ 8.98 µM)	16 (≈ 8.98 µM)	16 (≈ 8.98 µM)	31.3	3.9	3.9	
CC(C)C[C@@H]1NC(=O)[C@H](CCCN)NC(=O)[C@H](C23CC4CC(CC(C4)C2)C3)NC(=O)[C@H](CCCN)NC(=O)[C@@H]2CCCN2C(=O)[C@@H](Cc2ccccc2)NC(=O)[C@H](CCCN)NC(=O)[C@H](CC(C)C)NC(=O)[C@H](CCCN)NC(=O)[C@H](C23CC4CC(CC(C4)C2)C3)NC(=O)[C@H](CCCN)NC(=O)[C@@H]2CCCN2C(=O)[C@@H](Cc2ccccc2)NC(=O)[C@H](CCCN)NC1=O	8 (≈ 4.49 µM)	8 (≈ 4.49 µM)	16 (≈ 8.98 µM)	16 (≈ 8.98 µM)	2 (≈ 1.12 µM)	8 (≈ 4.49 µM)	8 (≈ 4.49 µM)	8 (≈ 4.49 µM)	8 (≈ 4.49 µM)	8 (≈ 4.49 µM)	8 (≈ 4.49 µM)	8 (≈ 4.49 µM)	31.3	3.9	2	
CC(C)C[C@@H]1NC(=O)[C@H](CCCN)NC(=O)[C@H](C23CC4CC(CC(C4)C2)C3)NC(=O)[C@H](CCCN)NC(=O)[C@@H]2CCCN2C(=O)[C@@H](Cc2ccccc2)NC(=O)[C@H](CCCN)NC(=O)[C@H](CC23CC4CC(CC(C4)C2)C3)NC(=O)[C@H](CCCN)NC(=O)[C@H](C(C)C)NC(=O)[C@H](CCCN)NC(=O)[C@@H]2CCCN2C(=O)[C@@H](Cc2ccccc2)NC(=O)[C@H](CCCN)NC1=O	4 (≈ 2.24 µM)	8 (≈ 4.49 µM)	16 (≈ 8.98 µM)	16 (≈ 8.98 µM)	4 (≈ 2.24 µM)	16 (≈ 8.98 µM)	16 (≈ 8.98 µM)	16 (≈ 8.98 µM)	16 (≈ 8.98 µM)	32 (≈ 18 µM)	16 (≈ 8.98 µM)	16 (≈ 8.98 µM)	31.3	3.9	2	
CC(C)[C@@H]1NC(=O)[C@H](CCCN)NC(=O)[C@@H]2CCCN2C(=O)[C@@H](Cc2ccccc2)NC(=O)[C@H](CCCN)NC(=O)[C@H](CC23CC4CC(CC(C4)C2)C3)NC(=O)[C@H](CCCN)NC(=O)[C@H](C(C)C)NC(=O)[C@H](CCCN)NC(=O)[C@@H]2CCCN2C(=O)[C@@H](Cc2ccccc2)NC(=O)[C@H](CCCN)NC(=O)[C@H](CC23CC4CC(CC(C4)C2)C3)NC(=O)[C@H](CCCN)NC1=O	8 (≈ 4.49 µM)	8 (≈ 4.49 µM)	8 (≈ 4.49 µM)	32 (≈ 18 µM)	8 (≈ 4.49 µM)	8 (≈ 4.49 µM)	8 (≈ 4.49 µM)	8 (≈ 4.49 µM)	8 (≈ 4.49 µM)	8 (≈ 4.49 µM)	8 (≈ 4.49 µM)	8 (≈ 4.49 µM)	31.3	3.9	3.9	
CC(C)[C@@H]1NC(=O)[C@H](CCCN)NC(=O)[C@@H]2CCCN2C(=O)[C@@H](Cc2ccccc2)NC(=O)[C@H](CCCN)NC(=O)[C@H](CC23CC4CC(CC(C4)C2)C3)NC(=O)[C@H](CCCN)NC(=O)[C@H](C23CC4CC(CC(C4)C2)C3)NC(=O)[C@H](CCCN)NC(=O)[C@@H]2CCCN2C(=O)[C@@H](Cc2ccccc2)NC(=O)[C@H](CCCN)NC(=O)[C@H](CC23CC4CC(CC(C4)C2)C3)NC(=O)[C@H](CCCN)NC1=O	4 (≈ 2.13 µM)	16 (≈ 8.54 µM)	16 (≈ 8.54 µM)	32 (≈ 17.1 µM)	4 (≈ 2.13 µM)	8 (≈ 4.27 µM)	32 (≈ 17.1 µM)	16 (≈ 8.54 µM)	16 (≈ 8.54 µM)	16 (≈ 8.54 µM)	16 (≈ 8.54 µM)	16 (≈ 8.54 µM)	15.6	1	1	
CC(C)C[C@@H]1NC(=O)[C@H](CCCN)NC(=O)[C@H](C23CC4CC(CC(C4)C2)C3)NC(=O)[C@H](CCCN)NC(=O)[C@@H]2CCCN2C(=O)[C@@H](Cc2ccccc2)NC(=O)[C@H](CCCN)NC(=O)[C@H](CC23CC4CC(CC(C4)C2)C3)NC(=O)[C@H](CCCN)NC(=O)[C@H](C23CC4CC(CC(C4)C2)C3)NC(=O)[C@H](CCCN)NC(=O)[C@@H]2CCCN2C(=O)[C@@H](Cc2ccccc2)NC(=O)[C@H](CCCN)NC1=O	8 (≈ 4.27 µM)	16 (≈ 8.54 µM)	16 (≈ 8.54 µM)	32 (≈ 17.1 µM)	4 (≈ 2.13 µM)	8 (≈ 4.27 µM)	8 (≈ 4.27 µM)	8 (≈ 4.27 µM)	8 (≈ 4.27 µM)	8 (≈ 4.27 µM)	16 (≈ 8.54 µM)	16 (≈ 8.54 µM)	15.6	1	1	
CC(C)C[C@@H]1NC(=O)[C@H](CCCN)NC(=O)[C@H](C(C)C)NC(=O)[C@@H]2CCCN2C(=O)[C@@H](Cc2ccccc2)NC(=O)[C@H](CC(C)C)NC(=O)[C@H](CCCN)NC(=O)[C@H](C(C)C)NC(=O)[C@@H]2CCCN2C(=O)[C@@H](Cc2ccccc2)NC1=O [GRAMICIDIN S] (cyclo(L[dF]PV[Orn]L[dF]PV[Orn]))	8 (≈ 7.01 µM)	32 (≈ 28 µM)	32 (≈ 28 µM)	64 (≈ 56.1 µM)	8 (≈ 7.01 µM)	8 (≈ 7.01 µM)	16 (≈ 14 µM)	16 (≈ 14 µM)	8 (≈ 7.01 µM)	16 (≈ 14 µM)	8 (≈ 7.01 µM)	8 (≈ 7.01 µM)	62.5		2	2
